Laboratory results from article PMC5968455 (Cancer cell, 2016).

How the values were obtained:
[1] = test system: patient-derived GBM neural stem cells (GNS); assay: Proliferation assay, dose-response series; format: cell-based, human; details: for IC50: read-out: potency (IC50) toward GNS, panel of six GNS lines; for selectivity toward GNS and NS compared with fibroblasts: IC50 of BJ/IC50 of any NS or GNS with the lowest IC50, dose series 0.39–50 µM
G481 = assay: Combination index with TMZ; format: cell-based, human; details: in combination with TMZ
Procedure, shortened: (§1)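 Patient-derived glioblastoma stem cell (GNS) cultures were exposed to temozolomide combined with a test compound (DRD4 antagonist). The combination index (CI) was calculated and plotted against fraction affected (Fa) to judge the interaction.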

G362 = assay: Combination index with TMZ; format: cell-based, human; details: in combination with TMZ
Procedure, shortened: as §1

GNS (G362 and G411) = assay: LC3B+ puncta immunofluorescence; format: cell-based, human; details: 48 hr; L-741,742 10 µM, PNU 96415E 25 µM
Procedure, shortened: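 Adherent, serum-free GNS cultures (G362, G411) were exposed for 48 hr to test compounds (DRD4 antagonists) at 10 µM or 25 µM, or DMSO. LC3B was immunostained, and cells with large LC3B+ puncta were counted (>200 cells per group). Results are the fraction of cells; n = 3, mean ± SEM, unpaired one-tailed t test.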

[2] = test system: subcutaneous implanted tumor (G362); assay: Subcutaneous GNS xenograft in NSG mice; format: in vivo, mouse; details: 20 mg/kg intraperitoneally; for reduction of average tumor weight at the endpoint: 5 days on, 2 days off, vs vehicle
[3] = test system: G362 cells injected intracranially; assay: Intracranial G362 xenograft survival in NSG mice; format: in vivo, mouse
GNS (G411 and G362) = assay: Flow cytometric cell-cycle analysis of DNA content; format: cell-based, human
Procedure, shortened: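 GNS lines G411 and G362 were grown as adherent monolayers in serum-free medium. They were exposed to test compounds (DRD4 antagonists) at 10 µM or 25 µM, alongside DMSO control, for 48 hr. DNA-content cell-cycle distribution was then analysed.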

[4] = test system: normal human NS lines (hf5205 and hf6539); assay: Neuronal differentiation of normal NS; format: cell-based; details: with sequential withdrawal of EGF and FGF; VGlut1 expression
GNS, NS and BJ lines = assay: Primary screen of neuroactive compounds, growth inhibition; format: cell-based, human; details: 5 µM, 5 days; hit = greater than 20% growth inhibition vs DMSO
Procedure, shortened: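 A 680-compound neuroactive library was screened at 5 µM for 5 days against three human GNS lines, two neural stem cell (NS) lines and BJ fibroblasts. GNS and NS lines were grown as adherent serum-free monolayers. Growth inhibition was calculated relative to DMSO control; a primary hit caused >20% inhibition.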

[5] = test system: non-NS control cells (BJ, Daoy, U-2 OS, C8-D1A); assay: Proliferation assay in non-NS control cell lines; format: cell-based; details: highest concentration tested 50 µM
adenylate cyclase = assay: Forskolin-induced cAMP response in GNS; format: cell-based, human; details: G362 cells, forskolin 30 µM
Procedure, shortened: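 G362 GNS cells were stimulated with forskolin (30 µM) to activate adenylate cyclase. Forskolin was given alone or after pretreatment with a DRD4-selective agonist (30 µM). cAMP level was expressed as fold change versus control; n = 3, mean ± SEM.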

DRD4 receptor = target: T1, DRD4 receptor (Homo sapiens, UniProt P21917); assay: Block of forskolin-induced cAMP response by DRD4 agonist; format: cell-based; details: G362 cells, pretreatment 30 µM, then forskolin 30 µM
T1 sequence (P21917 1-419): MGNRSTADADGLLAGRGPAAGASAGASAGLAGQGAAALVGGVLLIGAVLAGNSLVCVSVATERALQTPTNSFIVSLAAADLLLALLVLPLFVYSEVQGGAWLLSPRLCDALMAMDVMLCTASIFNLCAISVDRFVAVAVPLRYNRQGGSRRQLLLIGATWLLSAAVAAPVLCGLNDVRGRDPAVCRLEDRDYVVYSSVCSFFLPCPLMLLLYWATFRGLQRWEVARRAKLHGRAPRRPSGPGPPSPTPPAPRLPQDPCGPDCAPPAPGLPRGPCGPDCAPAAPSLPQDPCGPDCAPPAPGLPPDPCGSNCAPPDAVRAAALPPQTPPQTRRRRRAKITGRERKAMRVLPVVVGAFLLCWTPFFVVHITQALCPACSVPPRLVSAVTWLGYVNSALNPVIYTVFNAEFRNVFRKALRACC

Clc1ccc(N2CCN(Cc3c[nH]c4ncccc34)CC2)cc1 [L-745,870]
IC50 [1]: 3.1 to 6.2 µM

Cc1c(C2CCN(CCc3ccccc3)CC2)noc1-c1ccc(Cl)cc1 [L-741,742]
selectivity against GNS compared with NS [1]: 8 fold
selectivity toward GNS and NS compared with fibroblasts [1]: more than 8 fold
IC50 [1]: 1.5 to 6.2 µM
lowest combination index (CI) value (G481): 0.28
lowest combination index (CI) value (G362): 0.29
cells showing large LC3B+ puncta (GNS (G362 and G411)): more than 50%
tumor volume growth vs vehicle control [2]: much slower growth
reduction of average tumor weight at the endpoint [2]: 40.9%
survival over control ([3]; 25 mg/kg alone, treatment from 1 week after engraftment): modest but significant benefit in survival
survival compared with TMZ alone ([3]; 25 mg/kg combined with TMZ (25 or 12.5 mg/kg gavage)): significantly improved survival
cell-cycle effect (GNS (G411 and G362)): G0/G1 arrest
neuronal differentiation of NS [4]: dramatically enhanced neuronal differentiation

PD 168568
IC50 [1]: 25 to 50 µM

Cc1cc(C)cc(C(=O)OC2CC3CCC(C2)N3C)c1 (stereo not shown) [tropanyl 3,5-dimethylbenzoate]
selectivity toward GNS and NS compared with fibroblasts [1]: more than 8 fold

CCN(CC)CCCC(C)Nc1ccnc2cc(Cl)ccc12 (stereo not shown) [chloroquine]
cell-cycle effect (GNS (G411 and G362)): G0/G1 arrest

CN1[C@@H]2CC[C@H]1C[C@@H](OC(=O)c1cc(Cl)cc(Cl)c1)C2 [MDL-72222]
selectivity toward GNS and NS compared with fibroblasts [1]: more than 8 fold

CC(C(O)c1ccc(O)cc1)N1CCC(Cc2ccccc2)CC1.CC(C(O)c1ccc(O)cc1)N1CCC(Cc2ccccc2)CC1.O=C(O)C(O)C(O)C(=O)O (stereo not shown) [ifenprodil tartrate]
selectivity against GNS compared with NS [1]: 8 fold
selectivity toward GNS and NS compared with fibroblasts [1]: more than 8 fold

CSc1ccc2c(c1)N(CCC1CCCCN1C)c1ccccc1S2 (stereo not shown) [thioridazine]
primary screen result (GNS, NS and BJ lines): hits

O=C(NOC[C@H](O)CO)c1ccc(F)c(F)c1Nc1ccc(I)cc1F [PD 0325901]
cell-cycle effect (GNS (G411 and G362)): G0/G1 arrest

CN1CCN(CCCN2c3ccccc3Sc3ccc(C(F)(F)F)cc32)CC1 [trifluoperazine]
primary screen result (GNS, NS and BJ lines): hits

CCN(CC)CCOc1ccc(Cc2ccccc2)cc1 [N,N-diethyl-2-(4-(phenylmethyl)phenoxy) ethanamine]
selectivity toward GNS and NS compared with fibroblasts [1]: more than 8 fold

Cl.Cl.Fc1ccc(N2CCN(CCC3OCCc4ccccc43)CC2)cc1 (stereo not shown) [PNU 96415E]
selectivity against GNS compared with NS [1]: 8 fold
selectivity toward GNS and NS compared with fibroblasts [1]: more than 8 fold
IC50 [1]: 6.25 µM
sensitivity of non-NS control cells [5]: not sensitive even at the highest concentration tested
lowest combination index (CI) value (G481): 0.32
lowest combination index (CI) value (G362): 0.56
cells showing large LC3B+ puncta (GNS (G362 and G411)): more than 50%
tumor volume growth vs vehicle control [2]: much slower growth
reduction of average tumor weight at the endpoint [2]: 44.3%
cell-cycle effect (GNS (G411 and G362)): G0/G1 arrest

CCC(Oc1ccc(Cl)cc1)C(=O)OC1CC2CCC(C1)N2C (racemic) [(±)-tropanyl-2-(4-chlorophenoxy)butanoate]
selectivity toward GNS and NS compared with fibroblasts [1]: more than 8 fold

Nc1ccc(CCN2CCN(c3cccc(C(F)(F)F)c3)CC2)cc1 [LY-165,163]
selectivity toward GNS and NS compared with fibroblasts [1]: more than 8 fold

C=C[C@@]1(C)CC(=O)[C@]2(O)[C@@]3(C)[C@@H](O)CCC(C)(C)[C@@H]3[C@H](O)[C@H](OC(C)=O)[C@@]2(C)O1 [Forskolin, forskolin]
increase in cAMP concentration (adenylate cyclase): 2.1 fold

Cc1cccc(NC(=O)CN2CCC(c3ccccn3)CC2)c1 [A412997]
block of forskolin-induced cAMP response (DRD4 receptor): 31.3%
